{"source": "ChEMBL document CHEMBL1629532", "about": "“Design, synthesis, and structure-activity relationships of 3-ethynyl-1H-indazoles as inhibitors of the phosphatidylinositol 3-kinase signaling pathway” (J Med Chem, 2010)", "key": {"MDA-MB-231": {"test_system": "MDA-MB-231", "experiment": "Growth inhibition of human MDA-MB-231 cells after 72 hrs by ATPlite assay", "assay_type": "functional", "conditions": "MDA-MB-231, 72 h", "method_in_brief": "(§1)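 Cells seeded at about 3000 per well, grown 24 h, then given fresh medium and test compound in triplicate at 0.5 to 100µM in DMSO (0.5% final). Exposure 72 h at 37 °C, 5% CO₂. Viability measured by ATPlite luminescence and normalized to DMSO-treated controls. GI50 obtained by curve fitting. HeLa cultured in DMEM/10% FBS; MCF7, MDA-MB-231 and PC3 cultured in RPMI+GlutaMAX/10% FBS.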"}, "MCF7": {"test_system": "MCF7", "experiment": "Growth inhibition of human MCF7 cells after 72 hrs by ATPlite assay", "assay_type": "functional", "conditions": "MCF7, 72 h", "method_in_brief": "as §1"}, "[1]": {"target": "T1, Phosphatidylinositol 4,5-bisphosphate 3-kinase catalytic subunit delta isoform (Homo sapiens, UniProt O00329)", "T1 sequence (O00329 whole entry)": "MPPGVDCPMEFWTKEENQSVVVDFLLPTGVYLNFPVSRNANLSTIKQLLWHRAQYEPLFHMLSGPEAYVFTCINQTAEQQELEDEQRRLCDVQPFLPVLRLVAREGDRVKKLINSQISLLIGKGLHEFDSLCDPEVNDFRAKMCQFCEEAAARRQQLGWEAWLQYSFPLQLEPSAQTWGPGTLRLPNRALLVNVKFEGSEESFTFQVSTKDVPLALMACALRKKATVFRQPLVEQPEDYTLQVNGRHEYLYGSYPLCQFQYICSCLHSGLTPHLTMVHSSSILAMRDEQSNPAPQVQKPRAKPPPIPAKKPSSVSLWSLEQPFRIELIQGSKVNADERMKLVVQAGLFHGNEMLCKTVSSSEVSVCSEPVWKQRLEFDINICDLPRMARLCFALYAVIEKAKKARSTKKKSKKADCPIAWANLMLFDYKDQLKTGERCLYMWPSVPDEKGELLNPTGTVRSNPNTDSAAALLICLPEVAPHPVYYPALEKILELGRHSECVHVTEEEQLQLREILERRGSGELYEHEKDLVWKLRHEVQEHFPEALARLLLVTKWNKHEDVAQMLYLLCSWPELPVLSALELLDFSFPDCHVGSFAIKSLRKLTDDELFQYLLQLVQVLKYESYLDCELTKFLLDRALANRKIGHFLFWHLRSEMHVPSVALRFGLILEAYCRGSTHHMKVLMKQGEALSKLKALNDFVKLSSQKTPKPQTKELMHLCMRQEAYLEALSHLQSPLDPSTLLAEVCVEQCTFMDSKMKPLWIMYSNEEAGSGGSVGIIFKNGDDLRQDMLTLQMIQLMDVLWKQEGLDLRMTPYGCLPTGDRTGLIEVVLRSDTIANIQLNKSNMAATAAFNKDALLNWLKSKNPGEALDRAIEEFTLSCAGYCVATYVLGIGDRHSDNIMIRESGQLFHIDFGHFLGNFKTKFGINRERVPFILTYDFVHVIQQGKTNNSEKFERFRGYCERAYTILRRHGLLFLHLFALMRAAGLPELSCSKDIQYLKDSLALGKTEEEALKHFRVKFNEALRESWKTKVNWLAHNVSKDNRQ", "experiment": "Inhibition of PI3Kdelta", "conditions": "read-out: I50"}, "Liver microsomes": {"test_system": "Liver microsomes", "experiment": "Metabolic stability in rat liver microsomes", "assay_type": "ADME, Microsome", "method_in_brief": "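Rat liver microsomes (1 mg/ml protein) with 4µM compound in 50mM phosphate pH 7.2. Pre-incubated 5 min at 37.5 °C, then started with 2mM NADPH and run 1 h. Samples taken every 15 min, quenched in methanol with internal standard, analyzed by LC-MS. Duplicate runs alongside two control compounds of known half-life. Half-life reported.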"}, "[2]": {"target": "Tyrosine-protein kinase ABL1 (Homo sapiens) (UniProt P00519)", "experiment": "Inhibition of ABL1 […] mutant at 10 uM"}, "[3]": {"target": "Cyclin-dependent kinase 5/CDK5 activator 1 (Homo sapiens) (UniProt Q00535+Q15078)", "sequence (Q00535 whole entry)": "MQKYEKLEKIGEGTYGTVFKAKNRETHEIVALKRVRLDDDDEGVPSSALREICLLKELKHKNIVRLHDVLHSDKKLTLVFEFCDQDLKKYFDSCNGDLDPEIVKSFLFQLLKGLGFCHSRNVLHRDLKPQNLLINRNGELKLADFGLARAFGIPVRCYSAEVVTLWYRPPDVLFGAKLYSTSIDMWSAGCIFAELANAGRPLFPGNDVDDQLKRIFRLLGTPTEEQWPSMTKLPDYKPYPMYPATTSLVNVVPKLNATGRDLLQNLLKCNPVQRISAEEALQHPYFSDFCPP", "sequence (Q15078 99-307 partner limits assumed)": "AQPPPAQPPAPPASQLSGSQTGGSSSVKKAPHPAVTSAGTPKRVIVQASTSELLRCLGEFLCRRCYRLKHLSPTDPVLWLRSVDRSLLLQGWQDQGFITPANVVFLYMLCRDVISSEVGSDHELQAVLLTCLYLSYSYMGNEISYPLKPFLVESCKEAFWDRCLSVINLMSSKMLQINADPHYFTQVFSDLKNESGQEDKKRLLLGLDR", "experiment": "Inhibition of CDK5/P25 at 10 uM", "assay_type": "protein-complex assay"}, "[4]": {"target": "Inhibitor of nuclear factor kappa-B kinase subunit alpha (Homo sapiens) (UniProt O15111)", "sequence (O15111 whole entry)": "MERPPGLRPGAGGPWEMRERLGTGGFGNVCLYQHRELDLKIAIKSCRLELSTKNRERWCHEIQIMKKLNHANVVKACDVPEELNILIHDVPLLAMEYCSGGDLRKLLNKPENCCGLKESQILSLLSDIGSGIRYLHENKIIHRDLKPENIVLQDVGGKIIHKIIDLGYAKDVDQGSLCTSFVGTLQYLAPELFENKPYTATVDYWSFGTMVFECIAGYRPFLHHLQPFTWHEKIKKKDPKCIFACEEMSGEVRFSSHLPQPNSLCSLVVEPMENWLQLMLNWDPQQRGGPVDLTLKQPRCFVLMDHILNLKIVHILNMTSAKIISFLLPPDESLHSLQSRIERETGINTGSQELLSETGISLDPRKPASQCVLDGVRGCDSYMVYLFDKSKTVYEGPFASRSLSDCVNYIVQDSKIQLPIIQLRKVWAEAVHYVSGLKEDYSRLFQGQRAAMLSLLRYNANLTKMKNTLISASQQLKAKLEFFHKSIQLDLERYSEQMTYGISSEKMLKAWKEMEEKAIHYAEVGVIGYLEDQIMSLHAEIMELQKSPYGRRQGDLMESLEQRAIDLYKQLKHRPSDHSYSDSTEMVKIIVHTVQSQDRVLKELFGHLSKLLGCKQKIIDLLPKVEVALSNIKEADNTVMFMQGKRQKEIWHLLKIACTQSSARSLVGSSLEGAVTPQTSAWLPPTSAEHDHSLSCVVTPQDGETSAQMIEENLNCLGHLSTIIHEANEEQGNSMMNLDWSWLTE", "experiment": "Inhibition of IKKalpha at 10 uM"}, "[5]": {"target": "Dual specificity protein kinase CLK2 (Homo sapiens) (UniProt P49760)", "sequence (P49760 whole entry, looked up)": "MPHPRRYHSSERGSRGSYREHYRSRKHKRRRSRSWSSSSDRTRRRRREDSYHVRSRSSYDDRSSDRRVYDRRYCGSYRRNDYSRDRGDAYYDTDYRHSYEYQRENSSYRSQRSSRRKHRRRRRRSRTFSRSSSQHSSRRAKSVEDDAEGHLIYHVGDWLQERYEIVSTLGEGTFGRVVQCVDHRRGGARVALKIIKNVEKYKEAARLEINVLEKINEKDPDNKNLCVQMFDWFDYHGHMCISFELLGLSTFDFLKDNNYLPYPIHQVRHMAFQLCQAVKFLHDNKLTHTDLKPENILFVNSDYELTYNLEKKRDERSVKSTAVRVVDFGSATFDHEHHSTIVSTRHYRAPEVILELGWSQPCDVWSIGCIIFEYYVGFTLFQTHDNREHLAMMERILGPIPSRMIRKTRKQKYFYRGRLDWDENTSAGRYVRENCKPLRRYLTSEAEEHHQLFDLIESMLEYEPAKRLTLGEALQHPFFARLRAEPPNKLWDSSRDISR", "experiment": "Inhibition of CLK2 at 10 uM"}, "[6]": {"test_system": "Receptor-type tyrosine-protein kinase FLT3 (Homo sapiens), P36888 [D835Y]", "experiment": "Inhibition of FLT3 D835Y mutant at 10 uM"}, "[7]": {"target": "Vascular endothelial growth factor receptor 3 (Homo sapiens) (UniProt P35916)", "experiment": "Inhibition of FLT4 at 10 uM"}, "[8]": {"target": "Interleukin-1 receptor-associated kinase 1 (Homo sapiens) (UniProt P51617)", "experiment": "Inhibition of IRAK1 at 10 uM"}, "[9]": {"target": "Mitogen-activated protein kinase 8 (Homo sapiens) (UniProt P45983)", "sequence (P45983 whole entry)": "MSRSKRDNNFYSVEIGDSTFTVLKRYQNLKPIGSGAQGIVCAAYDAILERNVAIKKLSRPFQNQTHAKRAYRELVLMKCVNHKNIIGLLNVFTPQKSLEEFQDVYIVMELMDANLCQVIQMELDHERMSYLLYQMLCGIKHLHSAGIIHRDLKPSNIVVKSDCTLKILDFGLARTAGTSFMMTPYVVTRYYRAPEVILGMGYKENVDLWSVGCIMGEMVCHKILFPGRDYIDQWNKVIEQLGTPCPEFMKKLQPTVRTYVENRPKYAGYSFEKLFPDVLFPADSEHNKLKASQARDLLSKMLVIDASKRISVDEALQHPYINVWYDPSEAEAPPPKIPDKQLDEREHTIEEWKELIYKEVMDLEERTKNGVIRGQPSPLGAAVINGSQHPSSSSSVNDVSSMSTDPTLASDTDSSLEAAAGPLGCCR", "experiment": "Inhibition of JNK1 at 10 uM"}, "[10]": {"target": "Mitogen-activated protein kinase kinase kinase kinase 4 (Homo sapiens) (UniProt O95819)", "experiment": "Inhibition of MAP4K4 at 10 uM"}, "[11]": {"target": "MAP/microtubule affinity-regulating kinase 4 (Homo sapiens) (UniProt Q96L34)", "experiment": "Inhibition of MARK4 at 10 uM"}, "[12]": {"target": "Maternal embryonic leucine zipper kinase (Homo sapiens) (UniProt Q14680)", "experiment": "Inhibition of MELK at 10 uM"}, "[13]": {"target": "Misshapen-like kinase 1 (Homo sapiens) (UniProt Q8N4C8)", "experiment": "Inhibition of MINK1 at 10 uM"}, "[14]": {"target": "High affinity nerve growth factor receptor (Homo sapiens) (UniProt P04629)", "experiment": "Inhibition of NTRK1 at 10 uM"}, "[15]": {"target": "BDNF/NT-3 growth factors receptor (Homo sapiens) (UniProt Q16620)", "sequence (Q16620 32-822 limits assumed)": "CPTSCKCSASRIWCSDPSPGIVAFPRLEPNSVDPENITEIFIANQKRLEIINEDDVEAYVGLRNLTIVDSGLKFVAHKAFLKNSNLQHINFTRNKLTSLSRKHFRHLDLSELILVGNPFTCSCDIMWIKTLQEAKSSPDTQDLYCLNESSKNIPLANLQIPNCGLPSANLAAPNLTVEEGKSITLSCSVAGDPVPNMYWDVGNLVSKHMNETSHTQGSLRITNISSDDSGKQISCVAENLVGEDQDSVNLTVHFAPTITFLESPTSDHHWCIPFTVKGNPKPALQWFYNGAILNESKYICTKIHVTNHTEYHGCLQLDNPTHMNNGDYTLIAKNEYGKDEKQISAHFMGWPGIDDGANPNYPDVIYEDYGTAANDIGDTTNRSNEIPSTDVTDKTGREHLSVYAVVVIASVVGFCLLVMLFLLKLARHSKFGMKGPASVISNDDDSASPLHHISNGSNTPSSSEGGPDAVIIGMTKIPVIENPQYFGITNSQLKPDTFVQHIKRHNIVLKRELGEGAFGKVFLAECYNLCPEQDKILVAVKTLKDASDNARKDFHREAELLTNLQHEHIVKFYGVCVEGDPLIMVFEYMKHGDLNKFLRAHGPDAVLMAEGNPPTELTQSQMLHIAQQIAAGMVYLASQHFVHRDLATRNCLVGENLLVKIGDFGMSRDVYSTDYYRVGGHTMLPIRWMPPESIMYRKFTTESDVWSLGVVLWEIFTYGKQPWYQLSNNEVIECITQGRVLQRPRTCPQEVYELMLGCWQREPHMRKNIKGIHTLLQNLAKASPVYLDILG", "experiment": "Inhibition of NTRK2 at 10 uM"}, "[16]": {"target": "NT-3 growth factor receptor (Homo sapiens) (UniProt Q16288)", "sequence (Q16288 32-839 limits assumed)": "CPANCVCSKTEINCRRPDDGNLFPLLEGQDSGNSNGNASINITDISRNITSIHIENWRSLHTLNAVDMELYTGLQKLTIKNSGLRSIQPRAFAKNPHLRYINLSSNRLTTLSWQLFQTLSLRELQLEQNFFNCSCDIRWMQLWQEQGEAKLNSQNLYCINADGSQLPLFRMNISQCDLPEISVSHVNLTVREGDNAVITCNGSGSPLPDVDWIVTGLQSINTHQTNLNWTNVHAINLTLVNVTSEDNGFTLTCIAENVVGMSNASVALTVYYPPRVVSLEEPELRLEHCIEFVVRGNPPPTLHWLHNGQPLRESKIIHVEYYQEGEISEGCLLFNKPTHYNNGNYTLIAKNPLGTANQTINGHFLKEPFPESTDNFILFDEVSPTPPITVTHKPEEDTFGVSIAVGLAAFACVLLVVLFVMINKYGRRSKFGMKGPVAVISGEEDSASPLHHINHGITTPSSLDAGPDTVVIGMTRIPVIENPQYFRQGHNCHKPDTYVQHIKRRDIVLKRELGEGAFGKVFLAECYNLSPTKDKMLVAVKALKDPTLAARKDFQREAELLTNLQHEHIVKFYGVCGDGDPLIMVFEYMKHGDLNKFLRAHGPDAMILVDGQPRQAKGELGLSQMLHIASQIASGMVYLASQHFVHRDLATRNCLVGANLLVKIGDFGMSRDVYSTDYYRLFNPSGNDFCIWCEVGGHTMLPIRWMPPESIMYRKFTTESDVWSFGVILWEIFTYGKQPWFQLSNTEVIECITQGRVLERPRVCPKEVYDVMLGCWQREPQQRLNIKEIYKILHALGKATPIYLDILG", "experiment": "Inhibition of NTRK3 at 10 uM"}, "[17]": {"target": "NUAK family SNF1-like kinase 1 (Homo sapiens) (UniProt O60285)", "sequence (O60285 whole entry)": "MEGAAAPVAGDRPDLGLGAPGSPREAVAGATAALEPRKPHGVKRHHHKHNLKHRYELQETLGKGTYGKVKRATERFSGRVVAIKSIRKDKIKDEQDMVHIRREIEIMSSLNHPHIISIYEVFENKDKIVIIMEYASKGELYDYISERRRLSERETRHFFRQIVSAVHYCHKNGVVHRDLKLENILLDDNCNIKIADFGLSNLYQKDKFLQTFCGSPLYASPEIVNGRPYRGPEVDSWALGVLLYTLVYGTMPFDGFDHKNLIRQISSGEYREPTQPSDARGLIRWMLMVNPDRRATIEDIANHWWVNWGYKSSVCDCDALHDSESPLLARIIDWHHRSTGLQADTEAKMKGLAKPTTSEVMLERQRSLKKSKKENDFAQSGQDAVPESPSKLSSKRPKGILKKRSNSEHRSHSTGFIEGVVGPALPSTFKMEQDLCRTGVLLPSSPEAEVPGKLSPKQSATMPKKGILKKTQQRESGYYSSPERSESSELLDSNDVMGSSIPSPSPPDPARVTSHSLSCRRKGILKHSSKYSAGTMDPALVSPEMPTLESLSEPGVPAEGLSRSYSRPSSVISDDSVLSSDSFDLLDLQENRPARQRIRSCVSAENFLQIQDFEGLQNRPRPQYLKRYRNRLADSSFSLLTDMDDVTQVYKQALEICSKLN", "experiment": "Inhibition of NUAK1 at 10 uM"}, "[18]": {"test_system": "Platelet-derived growth factor receptor alpha (Homo sapiens), P16234 [V561D]", "experiment": "Inhibition of PDGFRA V561D mutant at 10 uM"}, "[19]": {"test_system": "Proto-oncogene tyrosine-protein kinase receptor Ret (Homo sapiens), P07949 [V804L]", "experiment": "Inhibition of RET V804L mutant at 10 uM"}, "[20]": {"test_system": "Proto-oncogene tyrosine-protein kinase receptor Ret (Homo sapiens), P07949 [Y791F]", "experiment": "Inhibition of RET Y791F mutant at 10 uM"}, "[21]": {"target": "Serine/threonine-protein kinase Sgk1 (Homo sapiens) (UniProt O00141)", "sequence (O00141 whole entry)": "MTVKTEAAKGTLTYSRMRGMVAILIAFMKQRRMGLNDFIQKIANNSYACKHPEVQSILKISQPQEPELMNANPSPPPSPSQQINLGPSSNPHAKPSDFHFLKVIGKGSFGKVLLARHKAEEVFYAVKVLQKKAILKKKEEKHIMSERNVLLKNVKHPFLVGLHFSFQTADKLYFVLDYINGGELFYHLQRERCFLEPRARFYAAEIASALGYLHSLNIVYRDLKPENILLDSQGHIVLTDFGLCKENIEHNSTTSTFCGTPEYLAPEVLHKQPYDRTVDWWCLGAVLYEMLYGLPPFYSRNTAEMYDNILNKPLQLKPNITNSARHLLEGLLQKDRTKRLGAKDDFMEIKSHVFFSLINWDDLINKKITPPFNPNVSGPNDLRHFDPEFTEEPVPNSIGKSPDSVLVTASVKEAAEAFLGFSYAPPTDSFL", "experiment": "Inhibition of SGK1 at 10 uM"}, "[22]": {"target": "Tyrosine-protein kinase SYK (Homo sapiens) (UniProt P43405)", "experiment": "Inhibition of SYK at 10 uM"}}}
{"smiles": "C(#Cc1n[nH]c2ccccc12)c1ccncc1", "values": [{"measurement": "GI50", "setting": "MDA-MB-231", "value": 7.84, "unit": "µM"}, {"measurement": "GI50", "setting": "MCF7", "value": 2.58, "unit": "µM"}, {"measurement": "IC50", "setting": "[1]", "value": 39, "unit": "µM"}, {"measurement": "t1/2", "setting": "Liver microsomes", "value": 35, "unit": "min"}, {"measurement": "inhibition", "setting": "[2]", "value": "> 50", "unit": "%"}, {"measurement": "inhibition", "setting": "[3]", "value": "> 50", "unit": "%"}, {"measurement": "inhibition", "setting": "[4]", "value": "> 50", "unit": "%"}, {"measurement": "inhibition", "setting": "[5]", "value": "> 50", "unit": "%"}, {"measurement": "inhibition", "setting": "[6]", "value": "> 50", "unit": "%"}, {"measurement": "inhibition", "setting": "[7]", "value": "> 50", "unit": "%"}, {"measurement": "inhibition", "setting": "[8]", "value": "> 50", "unit": "%"}, {"measurement": "inhibition", "setting": "[9]", "value": "> 50", "unit": "%"}, {"measurement": "inhibition", "setting": "[10]", "value": "> 50", "unit": "%"}, {"measurement": "inhibition", "setting": "[11]", "value": "> 50", "unit": "%"}, {"measurement": "inhibition", "setting": "[12]", "value": "> 50", "unit": "%"}, {"measurement": "inhibition", "setting": "[13]", "value": "> 50", "unit": "%"}, {"measurement": "inhibition", "setting": "[14]", "value": "> 50", "unit": "%"}, {"measurement": "inhibition", "setting": "[15]", "value": "> 50", "unit": "%"}, {"measurement": "inhibition", "setting": "[16]", "value": "> 50", "unit": "%"}, {"measurement": "inhibition", "setting": "[17]", "value": "> 50", "unit": "%"}, {"measurement": "inhibition", "setting": "[18]", "value": "> 50", "unit": "%"}, {"measurement": "inhibition", "setting": "[19]", "value": "> 50", "unit": "%"}, {"measurement": "inhibition", "setting": "[20]", "value": "> 50", "unit": "%"}, {"measurement": "inhibition", "setting": "[21]", "value": "> 50", "unit": "%"}, {"measurement": "inhibition", "setting": "[22]", "value": "> 50", "unit": "%"}]}
